Bioassay records (PubChem BioAssay)
ADAM10 inh = inhibitors of human ADAM10. recombinant ADAM10, EDANS/DABCYL FRET peptide cleavage, 3 h. inhibition, % at 7 µM. 370,000 compounds, 0.62% hits;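 active = inhibition above a per-campaign cutoff equal to the mean of compounds falling between control-based bounds plus 3 SD, cut at about 20% in these data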;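 also: 0% = DMSO wells while the 100% control is not disclosed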
Target sequence (O14672 214-748 limits assumed): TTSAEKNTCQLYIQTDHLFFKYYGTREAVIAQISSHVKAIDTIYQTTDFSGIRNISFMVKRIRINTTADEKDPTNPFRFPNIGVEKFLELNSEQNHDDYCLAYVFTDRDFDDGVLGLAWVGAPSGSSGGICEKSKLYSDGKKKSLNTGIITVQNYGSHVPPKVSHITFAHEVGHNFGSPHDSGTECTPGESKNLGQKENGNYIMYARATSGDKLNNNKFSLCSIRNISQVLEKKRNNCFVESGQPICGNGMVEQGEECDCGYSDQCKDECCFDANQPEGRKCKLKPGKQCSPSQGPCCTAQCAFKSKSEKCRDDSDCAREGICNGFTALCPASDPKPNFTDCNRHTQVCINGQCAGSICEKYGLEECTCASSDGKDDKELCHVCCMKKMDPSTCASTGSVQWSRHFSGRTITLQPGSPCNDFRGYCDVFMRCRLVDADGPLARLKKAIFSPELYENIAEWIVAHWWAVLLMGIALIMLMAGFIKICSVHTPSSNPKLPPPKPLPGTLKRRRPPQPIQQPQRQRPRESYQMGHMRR
ADAM17 inh = ADAM17 inhibition, QFRET primary screen; 370,000 compounds, 0.83% hits; inhibition, % at 6.95 µM; P78536; AID 720648; recombinant ADAM17, EDANS/DABCYL FRET peptide cleavage;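 active = inhibition above the mean of compounds lying between control limits plus 3 SD, set per campaign, cut at about 8.5% in these data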;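 also: 0% = DMSO-only wells as the low control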
DDE Tn7 FP inh = disrupts Tn7 cyclic peptide binding to fibrin D-Dimer-E complex; P02675; FP displacement of FITC-Tn7 peptide from fibrin DD(E); 0% = median of compound wells per plate; inhibition, % at 8.3 µM; 370,000 compounds, 0.13% hits; AID 720508;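 active = inhibition above the mean of compounds falling within the control limits plus 3 SD of them, cut at about 14% in these data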;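 also: 0% = plate median of compound wells and 100% = 10 µM Aha-Tn7 peptide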
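Also added: labelled Tn7 tracer, 0.1 µM; Assay system: human fibrin DD(E) protein; Amount: 2 µM fibrin DD(E); Schedule: 10 min compound pre-incubation, 3 h probe incubation at room temperature; Repeats: one replicate per compound; Read-out basis: percent inhibition; Measured by: fluorescence polarization of the labelled Tn7 tracer.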
PLCg1 inh = PLC-gamma1 (human) inhibition, primary screen. purified PLC-gamma1, fluorogenic substrate, fluorescence. inhibition, % at 12.2 µM. 370,000 compounds, 0.84% hits. AID 720700. P19174; in the data active = inhibition above about 9.5%
PLCb3 inh = PLC-beta3 (human) inhibition, primary screen | Q01970 | Purified PLC-beta3, fluorogenic substrate, fluorescence | inhibition, % at 12.2 µM | 370,000 compounds, 0.18% hits | AID 720704; in the data active = inhibition above about 11%;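 also: 0% = median of compound wells on plate and 100% = full blocker control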
Tn6 DDE FP = disrupts Tn6 cyclic peptide binding to fibrin D-Dimer-E complex; Fibrin DD(E) TRITC-Tn6 fluorescence polarization displacement; inhibition, % at 8.3 µM; 370,000 compounds, 0.21% hits;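 active = inhibition above a per-campaign cutoff: mean of compounds within control limits plus 3 SD, cut at about 15% in these data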;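 also: 0% = median of all compound wells on the plate and 100% = blocking peptide control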
Tn6 DDE ctr = counter-screen hit for Tn6 peptide-fibrin DD(E) binding disruption | shares compounds with Tn6 DDE FP | TRITC-Tn6 fluorescence polarization displacement; 0% = median of compound wells, not DMSO | inhibition, % at 8.3 µM | 680 compounds, 2% hits | AID 720621;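 active = inhibition above the mean of test compounds lying between the control limits plus 3 SD of those, cut at about 14% in these data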;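 also: 0% = median of compound wells and 100% = wells with Aha-Tn7 blocking peptide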
Tn6 DDE conf = DD(E)-Tn6 binding inhibition, FP confirmation | FP displacement of TRITC-Tn6 peptide from DD(E); 0% = per-plate median of test wells | inhibition, % at 8.3 µM | 680 compounds, 10% hits | shares compounds with Tn6 DDE FP;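 active = inhibition above the mean of compounds lying within the control limits plus 3 SD, cut at about 16% in these data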;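 also: 100% = high control wells holding a competing inhibitor peptide at 10 µM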
* marks the source's active call; other numbers are inactive results; · = not tested or not shown. An excerpt weighted towards active compounds, which were near 2.3% of everything screened.

SMILES	ADAM10 inh	ADAM17 inh	DDE Tn7 FP inh	PLCg1 inh	PLCb3 inh	Tn6 DDE FP	Tn6 DDE ctr	Tn6 DDE conf
COc1ccc(C(=O)Nc2ccc(OC)c([N+](=O)[O-])c2)cc1Br	-1	-1	-6	3	4	-8	·	·
COc1ccc(NC(=O)C(c2cc3c(cc2[N+](=O)[O-])OCO3)N(C)C)cc1 (centres undefined)	-32	-58	-9	-4	-7	15*	-3	-6
Cc1cc(N2C(=O)C(=O)/C(=C(/O)c3ccccc3)C2c2cccs2)no1 (centres undefined)	6	2	7	-2	0	21*	5	-1
O=C1C=C(N2CCOCC2)c2ccccc2C1=O	3	0	5	-10	-24	5	·	·
Cc1ccc(-c2csc3ncnc(N4CCN(c5ccccc5O)CC4)c23)cc1	-5	2	4	1	-4	16*	4	-2
O=C(CSc1nnc(-c2ccccc2)n1-c1ccccc1)Nc1cccc2ccccc12	-3	-2	2	0	-1	4	·	·
COC(=O)COC(=O)c1ccc(Oc2nc(OC)nc(N(C)C)n2)cc1	6	1	-9	6	3	21*	0	4
S=C(Nc1ccc(Cl)cc1)OC1CCC12CCC(c1ccccc1)CC2 (centres undefined)	6	4	8	0	1	-5	·	·
COc1ccc(C(C(=O)N(C)C2CCCC2)N(Cc2ccc(F)cc2)C(=O)c2cc(C)on2)cc1OC (centres undefined)	5	4	-5	4	-1	11	·	·
CCOc1ccc(OCC)c(S(=O)(=O)n2cnc(C)c2)c1	-11	-4	-4	2	-8	16*	-3	-8
CCOC(=O)[C@]12CCCCC/C=C\1N(Cc1ccc(OC)cc1)C(=O)[C@H]2CC(=O)NCCC(C)C	7	3	4	1	2	6	·	·
Cc1nc([N+](=O)[O-])c(Br)n1CC(=O)c1ccc(F)cc1	-2	-2	-2	8	-2	-3	·	·
CCCCC1CC(CSC(=N)N)OC1=O (centres undefined)	-1	-3	6	1	-2	18*	1	-4
CCC(C)(C)C1CCc2c(sc(N)c2C(N)=O)C1 (centres undefined)	-12	-7	7	-24	-26	17*	-3	-10
CC1=CN2C(=N)/C(=C/c3ccc([N+](=O)[O-])o3)C(=O)N=C2S1	-12	-5	-5	-54	-66	20*	-12	-10
CCC(CNc1cc(OC)cc2cccnc12)NC1CCCCC1 (centres undefined)	-11	-3	10	-30	-63	33*	-1	6
CC(C)C(=O)NCCc1nc2ccccc2n1CCOc1ccccc1	8	3	1	3	3	15*	9	8
N/C(=N\OC(=O)c1ccc(Cl)cc1Cl)c1ccncc1	-8	-6	-2	-4	-6	1	·	·
O=C1N=C(N2CCN(c3ccccc3)CC2)S/C1=C/c1ccco1	3	-1	3	-11	-14	17*	9	2
COc1ccc(Cl)c(Cn2c(NCCCO)nc3c2c(=O)n(C)c(=O)n3C)c1	10	1	2	-1	1	17*	-4	-4
COC(=O)C[C@H]1CC[C@@H]2[C@@H](COc3ccc(NS(=O)(=O)c4ccccc4Cl)cc3C(=O)N2C)O1	0	0	-1	-1	-3	2	·	·
Cc1ccccc1C(C(=O)NCc1ccco1)N(CC1CCCO1)C(=O)Cn1nnc2ccccc21 (centres undefined)	13	0	3	4	6	19*	2	-2
Cc1ccc(N=C(NO)c2nonc2N)c(C)c1	-2	5	-2	0	1	9	·	·
Cc1cc(C)c2c(c1)/C(=N/NS(=O)(=O)c1ccc(Br)cc1)CCC2	3	1	-8	3	2	0	·	·
Cc1csc(SCC(=O)NCc2cccc(Cl)c2)n1	-3	-2	1	-1	-3	17*	1	1
SMILES	ADAM10 inh	ADAM17 inh	DDE Tn7 FP inh	PLCg1 inh	PLCb3 inh	Tn6 DDE FP	Tn6 DDE ctr	Tn6 DDE conf
O=C(Nc1cccc(Cl)c1)O[C@@H]1CC[C@@]23CCCN2C(=O)CCC[C@H]3C1	5	2	-5	0	2	1	·	·
CCC(CO)Nc1cccc2c1S(=O)(=O)N(Cc1cn(Cc3cccc(C(F)(F)F)c3)nn1)Cc1ccccc1O2 (centres undefined)	-31	-6	5	-8	-14	-4	·	·
O=C(Nc1ccc(Cl)cc1)c1csc(-c2ccncc2)n1	0	0	2	0	2	-1	·	·
Cc1ccc(NC=C(S(=O)(=O)c2ccccc2)S(=O)(=O)c2ccccc2)cc1	-4	-3	5	2	1	-2	·	·
Cc1ccc(C(=O)N2CCCC(C(F)(F)F)C2)cc1S(=O)(=O)N1CCCCC1 (centres undefined)	-7	1	-4	2	-2	16*	2	-8
CC(=O)Nc1ccc(/C=C/COC(C)=O)cc1C	-2	0	1	3	3	0	·	·
CCOc1cc(/C=N/Nc2ncnc(Cl)c2N)ccc1O	4	6	-3	-6	-10	-2	·	·
O=C(Nc1cccc2ccccc12)c1ccccc1NS(=O)(=O)c1cccc2cccnc12	-8	-1	5	0	0	5	·	·
Cc1ccc(N(CC(=O)O)S(=O)(=O)c2cccc3nonc23)cc1	-4	-5	7	5	3	0	·	·
COc1ccccc1C(=O)NCCOc1ccc(C)c(C)c1	-14	-1	7	-5	3	8	·	·
CC(C)(C)N(Cc1cn(Cc2ccccc2)nn1)S(=O)(=O)c1ccc(N2CCCC2)cc1Br	4	6	-5	-8	-20	-10	·	·
O=C(COc1ccc(Cl)cc1)N1CCN(c2ccc([N+](=O)[O-])c(N3CCOCC3)c2)CC1	13	6	-2	3	1	-1	·	·
COc1ccc(CCN(C)C2CCCN(C(=O)CCSC)C2)cc1OC (centres undefined)	2	1	8	2	-4	10	·	·
Cc1cccc(NC(=O)C2CCN(S(=O)(=O)c3ccc(Cl)cc3)CC2)n1	7	0	6	0	-1	17*	-3	-5
O=C(CSc1nc2ccccc2[nH]1)Nc1nc(-c2ccc(Br)cc2)cs1	11	5	-1	3	0	41*	2	-5
O=C(CSc1nnc(-c2cccnc2)n1-c1ccccc1)c1ccccc1Cl	-1	-1	-3	-1	-7	-4	·	·
